Experiment [1] addresses T1, Sphingosine kinase 1 (Homo sapiens, UniProt Q9NYA1). The experiment in a line: Inhibition of recombinant sphingosine kinase 1 (unknown origin) expressed in HEK293 cells using sphingosine as substrate at 50 uM after 30 mins relative to control in presence of [gamma32P]-ATP. The procedure, abridged:
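Single-point inhibitor test at 50 μM with 250 μM ATP. […] Activity is reported as % of control, where control (100%) is activity with sphingosine alone. n = 3, mean ± SD.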

The target in experiment [2] is T2, Sphingosine kinase 2 (Homo sapiens) (UniProt Q9NRA0).
T2 sequence (whole entry): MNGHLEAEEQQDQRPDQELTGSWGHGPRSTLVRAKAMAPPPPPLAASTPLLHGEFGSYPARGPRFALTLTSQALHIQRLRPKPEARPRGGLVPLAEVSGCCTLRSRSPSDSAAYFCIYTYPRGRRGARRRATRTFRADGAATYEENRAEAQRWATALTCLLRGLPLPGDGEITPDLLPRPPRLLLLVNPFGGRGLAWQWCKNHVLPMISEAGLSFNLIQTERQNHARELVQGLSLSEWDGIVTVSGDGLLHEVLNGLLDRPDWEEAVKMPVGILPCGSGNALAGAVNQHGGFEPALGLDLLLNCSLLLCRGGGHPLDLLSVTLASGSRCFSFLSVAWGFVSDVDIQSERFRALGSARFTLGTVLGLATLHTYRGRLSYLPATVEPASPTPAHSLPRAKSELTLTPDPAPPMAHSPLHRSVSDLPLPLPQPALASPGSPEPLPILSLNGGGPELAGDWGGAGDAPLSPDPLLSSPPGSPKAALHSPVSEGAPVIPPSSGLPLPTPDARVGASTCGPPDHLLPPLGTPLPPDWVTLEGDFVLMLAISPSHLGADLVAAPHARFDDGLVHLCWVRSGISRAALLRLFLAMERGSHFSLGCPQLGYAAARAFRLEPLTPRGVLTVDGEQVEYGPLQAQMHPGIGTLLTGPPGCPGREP
Briefly: Inhibition of sphingosine kinase 2 (unknown origin) using sphingosine as substrate at 50 uM after 30 mins relative to control in presence of [gamma32P]-ATP.

Experiment [3] concerns the target T1, Sphingosine kinase 1. Briefly: Inhibition of recombinant sphingosine kinase 1 (unknown origin) expressed in HEK293 cells using sphingosine as substrate after 30 mins in presence of [gamma32P]-ATP.
In experiment [4] the target is T2, Sphingosine kinase 2 (Homo sapiens). The experiment in a line: Activity at sphingosine kinase 2 (unknown origin) at 50 uM after 30 mins in presence of [gamma32P]-ATP.
The target of experiment [5] is T1, Sphingosine kinase 1. Briefly: Inhibition of recombinant sphingosine kinase 1 (unknown origin) expressed in HEK293 cells using sphingosine as substrate at 100 uM after 30 mins relative to control in presence of [gamma32P]-ATP.
The target of the next experiment is T3, Sphingosine kinase 2 (Homo sapiens, UniProt Q9NRA0).
T3 sequence (Q9NRA0 whole entry): T2 sequence (whole entry)
Briefly: (§1) Inhibition of sphingosine kinase 2 (unknown origin) using sphingosine as substrate after 30 mins in presence of [gamma32P]-ATP. In short, it runs like this: (§2)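 Results are given as % of the sphingosine-only control, and IC50 was derived from the curve. n = 3, ± SD.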

Experiment [6] addresses T2, Sphingosine kinase 2 (Homo sapiens). Described as §1. In short, it runs like this: as §2
Setting [7] is: 100 uM, in the assay text read “at 100 uM” for “at 50 uM”.

Each structure is given as a SMILES string. Calls of active or inactive are those of the source. The calls are words filed in the database; no cut-off is given here.

T1 sequence (Q9NYA1 whole entry): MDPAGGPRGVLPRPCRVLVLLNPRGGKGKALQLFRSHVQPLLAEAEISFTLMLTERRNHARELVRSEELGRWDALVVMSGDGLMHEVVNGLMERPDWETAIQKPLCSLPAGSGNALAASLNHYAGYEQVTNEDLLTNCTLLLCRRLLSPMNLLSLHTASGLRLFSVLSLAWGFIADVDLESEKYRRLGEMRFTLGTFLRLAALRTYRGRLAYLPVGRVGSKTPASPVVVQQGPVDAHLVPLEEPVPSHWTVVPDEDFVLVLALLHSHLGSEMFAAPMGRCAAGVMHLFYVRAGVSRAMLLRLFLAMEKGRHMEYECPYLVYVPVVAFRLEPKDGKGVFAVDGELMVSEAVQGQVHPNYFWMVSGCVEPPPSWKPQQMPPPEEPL

Regarding `CCCCCc1cn(-c2ccc(CCN3CCCCC3)cc2)nn1`, at Sphingosine kinase 1 [1], the inhibition result was “inactive”. With `CCCCCCCCCCCCc1ccc(C(=O)N2CCC[C@@H]2CO)cc1`, on Sphingosine kinase 1 [1], the inhibition result was “inactive”.

Consider `CCCCc1cn(-c2ccc(CC[N+]3(C)CCCCC3)cc2)nn1`, for which the inhibition entry (in experiment [2] (50 uM); at Sphingosine kinase 1 [1]) was “inactive” in each case. In the case of `CCCCc1cn(-c2ccc(CCN3CCC(O)CC3)cc2)nn1`, the inhibition entry on Sphingosine kinase 1 [1] is “inactive”.

On to `CCCCCCCCc1ccc(CCN2CCC(N)CC2)cc1`, for which, at Sphingosine kinase 1 [3], the IC50 was 16.9 µM and the inhibition entry is “Dose-dependent effect”. In the case of `CCCCCCCCc1cn(-c2ccc(CCN3CCC(O)CC3)cc2)nn1`, the inhibition result on Sphingosine kinase 1 [1] was “Active”. Take `CCCCCc1cn(-c2ccc(CC[N+]3(C)CCCCC3)cc2)nn1`: the inhibition entry (in experiment [2] (50 uM); on Sphingosine kinase 1 [1]) was “inactive” in each case. In the case of `CCCCCCCCc1ccc(CN2CCC(O)CC2)cc1`, the inhibition entry on Sphingosine kinase 1 [1] was “Active”. As for `CCCCCCCCc1ccc(CCN2CCC[C@H]2CO)cc1`, the inhibition turned out to be 45.7% in experiment [2] (setting [7]) and 72.2% on Sphingosine kinase 1 [5]. Also, in experiment [4], the result was Active. Take `Cc1ccc(CCN2CCC(O)CC2)cc1`: at Sphingosine kinase 1 [1], the inhibition entry was “inactive”.

Turning to `CCCCCCCCc1cn(-c2ccc(CCN3CCCCC3)cc2)nn1`, the inhibition entry at Sphingosine kinase 1 [1] was “inactive”. On the same count and under the same terms, the same measure for `CCCCCCCCc1ccc(CCN2CCC(N=[N+]=[N-])CC2)cc1`: “inactive”.

On to `CCCCCCCCc1ccc(CCN2CC[C@H](O)C2)cc1`, for which the inhibition entry on Sphingosine kinase 1 [1] is “Active”.

For the molecule `CCCCCCCCc1ccc(C(=O)NCc2ccncc2)cc1`, the inhibition result on Sphingosine kinase 1 [1] was “inactive”. Consider `CCCCCCCCc1ccc(CCCN2CCC(O)CC2)cc1`, for which, at Sphingosine kinase 1 [1], the inhibition result is “Active”. With `Cc1ccc(CCN2CCC(N)CC2)cc1`, at Sphingosine kinase 1 [1], the inhibition entry is “inactive”.

With `CCCCCCCCc1ccc(CCc2cccnc2)cc1`, at Sphingosine kinase 1 [1], the inhibition result was “inactive”. Same read-out and setting: the same measure for `CCCCCCCCc1ccc(C(=O)Nc2ccc(O)cc2)cc1`: “inactive”; for `CCCCCCCCc1cn(-c2ccc(CCO)cc2)nn1`: “inactive”.

Consider `CCCCCCCCc1ccc(CCN2CCC(OC)CC2)cc1`, for which the inhibition result at Sphingosine kinase 1 [1] was “inactive”. The same measure, in the same setting: the same measure for `CCCCCCCCc1ccc(CCCCN2CCC(O)CC2)cc1`: “Active”. In the case of `CCCCCCCCCCCCc1ccc(CCN2CCC[C@H]2CO)cc1`, the inhibition in experiment [2] (setting [7]) was determined as 49.7%; on Sphingosine kinase 1 [5] it was 49.9%. For the same molecule, the outcome in experiment [4] was Active.

Take `CCCCCCCCCCCCc1ccc(CCN2CCC[C@@H]2CO)cc1`: the IC50 at Sphingosine kinase 2 was determined as 5 µM; at Sphingosine kinase 1 [3] it was 5.3 µM. In addition, the inhibition result (in experiment [6]; at Sphingosine kinase 1 [3]) was “Dose-dependent effect” throughout. In the case of `CCCCCCCCc1ccc(C(=O)Nc2ccc(CCO)cc2)cc1`, the inhibition result on Sphingosine kinase 1 [1] is “inactive”. `CCCCCCCCc1ccc(CCN2CCC(=O)CC2)cc1`: the inhibition entry in experiment [2] (50 uM) is “Active”. For `CCCCCc1cn(-c2ccc(CCN3CCC(O)CC3)cc2)nn1`, at Sphingosine kinase 1 [1], the inhibition result was “inactive”. Consider `CCCCCCCCCCCCc1ccc(C(=O)N2CCC[C@H]2CO)cc1`, for which the inhibition result at Sphingosine kinase 1 [1] is “inactive”. For the molecule `CCCCCCCCc1ccc(-n2cc(-c3cccnc3)nn2)cc1`, the inhibition entry on Sphingosine kinase 1 [1] is “inactive”. As to `CCCCCCCCc1ccc(CCN2CCC[C@@H]2CO)cc1`, the IC50 at Sphingosine kinase 2 came out at 5.2 µM; at Sphingosine kinase 1 [3] it was 2.2 µM. In addition, the inhibition entry (in experiment [6]; at Sphingosine kinase 1 [3]) was “Dose-dependent effect” throughout.

`CCCCCCCCc1cn(-c2ccc(CC[N+]3(C)CCCCC3)cc2)nn1`: the inhibition result (in experiment [2] (50 uM); on Sphingosine kinase 1 [1]) was “inactive” throughout. In the case of `CCCCc1cn(-c2ccc(CCN3CCCCC3)cc2)nn1`, on Sphingosine kinase 1 [1], the inhibition entry is “inactive”. As to `CCCCCCCCc1ccc(CCc2ccc[n+](C)c2)cc1`, the inhibition result (in experiment [2] (50 uM); on Sphingosine kinase 1 [1]) was “inactive” throughout. In the case of `CCCCCCCCCCCCc1ccc(CCN2CCC(N)CC2)cc1`, at Sphingosine kinase 1 [1], the inhibition result is “inactive”.

Turning to `CCCCCCCCc1ccc(CCN2CCC(F)CC2)cc1`, the inhibition result on Sphingosine kinase 1 [1] is “inactive”. In the case of `CCCCCCCCCCCCc1ccc(C(=O)N2CCC(O)CC2)cc1`, the inhibition result at Sphingosine kinase 1 [1] was “inactive”. On the same count and under the same terms, next, `CCCCCCCCc1cn(-c2ccc(O)cc2)nn1`: “inactive”. Same read-out and setting: the same measure for `CCCCCCCCc1ccc(C(=O)N2CCC(O)CC2)cc1`: “inactive”; for `CCCCCCCCc1ccc(CCN2CC[C@@H](O)C2)cc1`: “Active”. Consider `CCCCCCCCc1ccc(C[n+]2ccc(N3CCC(C)CC3)cc2)cc1`, for which, in experiment [2] (50 uM), the inhibition entry was “Active”. Also, on Sphingosine kinase 1 [1], the inhibition entry is “inactive”. As for `Cc1ccc(CCN2CCC(N=[N+]=[N-])CC2)cc1`, the inhibition entry at Sphingosine kinase 1 [1] was “inactive”. Same read-out and setting: next, `Cc1ccc(CCN2CCC[C@@H]2CO)cc1`: “inactive”.

The values are drawn from ChEMBL document CHEMBL3085741, “Structure-activity relationships and molecular modeling of sphingosine kinase inhibitors” (J Med Chem, 2013).
